Experiment [1] concerns the target T1, Adenosine receptor A1 (Rattus norvegicus, UniProt P25099).
T1 sequence (P25099 whole entry): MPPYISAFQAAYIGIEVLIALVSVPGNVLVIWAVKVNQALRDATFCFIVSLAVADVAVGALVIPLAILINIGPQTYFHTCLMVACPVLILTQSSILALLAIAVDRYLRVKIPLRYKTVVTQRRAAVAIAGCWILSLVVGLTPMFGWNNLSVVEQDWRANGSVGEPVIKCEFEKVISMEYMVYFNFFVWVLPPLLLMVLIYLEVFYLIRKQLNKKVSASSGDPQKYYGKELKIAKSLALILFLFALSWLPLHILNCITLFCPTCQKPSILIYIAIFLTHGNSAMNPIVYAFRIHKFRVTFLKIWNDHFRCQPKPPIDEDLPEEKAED
In words: Binding affinity for adenosine A1 receptor in vitro using rat brain membranes. The experiment is classed as cell membranes. An outline of the steps: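 Whole rat brain membranes, homogenized in 50 mM Tris-HCl pH 7.4 and spun at 1090g then 48000g, pretreated with adenosine deaminase 1 U/mL for 30 min. Nonspecific binding defined with 10 μM PIA. Separated by GF/B filtration and scintillation counted, in triplicate. IC50 from log-logit regression, Ki via Cheng-Prusoff, one experiment.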

Experiment [2] relates to Mus musculus. In words: Effective dose of compound for phenylbenzoquinone-Induced writhing in mice after peroral administration expressed as analgesic activity; Not dose dependent. In kind it is functional. Particulars: po. The method, boiled down: (§1)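 Mice dosed orally (0.5 mL/20 g); 1 h later given 0.02% phenylbenzoquinone in hydroalcoholic solution ip (0.20-0.24 mL). Writhings and stretches counted from minute 5 to minute 10. Six animals per group. Inhibition taken against the control mean; ED50 (50% decrease) by linear regression.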
(Writhing tests count abdominal constrictions after an irritant is injected.)

In experiment [3] the target is T2, Adenosine receptor A1 (Rattus norvegicus) (UniProt P25099).
T2 sequence (whole entry): T1 sequence (P25099 whole entry)
Put plainly: Percent displacement from adenosine A1 receptor at 10e-7 M in rat brain membrane in vitro. The experiment is classed as cell membranes.

Experiment [4] concerns the target Adenosine A2 receptor (Rattus norvegicus, UniProt P29276+P30543). In words: Binding affinity for adenosine A2 receptor in vitro using rat striatal membrane. The experiment is classed as cell membranes. The method, boiled down:
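Rat striatal membranes in 50 mM Tris-HCl, 10 mM MgCl2, pH 7.7, adenosine deaminase treated (1 U/mL, 30 min). Incubated with [3H]NECA (4 nM, 50 μL) plus 0.11 μM cyclopentyladenosine and competitor for 60 min at 25 °C. Nonspecific binding defined with 5 μM NECA. GF/B filtration, scintillation counting, triplicate. IC50 from log-logit regression, Ki via Cheng-Prusoff, one experiment.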

The target of experiment [5] is T3, Adenosine A2 receptor (Rattus norvegicus) (UniProt P29276+P30543). Put plainly: Percent displacement from adenosine A2 receptor at 10e-5 M in rat striatal membrane in vitro. The experiment is classed as cell membranes.
The target of experiment [6] is T2, Adenosine receptor A1 (Rattus norvegicus). Put plainly: Percent displacement from adenosine A1 receptor at 10e-5 M in rat brain membrane in vitro. The experiment is classed as cell membranes.
In experiment [7] the target is T3, Adenosine A2 receptor (Rattus norvegicus). Put plainly: Percent displacement from adenosine A2 receptor at 10e-7 M in rat striatal membrane in vitro. In kind it is cell membranes. As to conditions: Striatum.
Experiment [8] relates to Mus musculus. In words: Effective dose of compound for phenylbenzoquinone-Induced writhing in mice after peroral administration expressed as analgesic activity; Inactive. The experiment is classed as functional, organism-based. The method, boiled down: as §1
Experiment [9] has as its system Mus musculus. Put plainly: Effective dose for phenylbenzoquinone-induced writhing in mice after peroral administration expressed as analgesic activity. In kind it is functional. Particulars: po. An outline of the steps: as §1

Activity calls are given as the source filed them. The rule behind the calls is not given here. Bounds are passed on as bounds.

As to `Cc1ccc(Cn2cc(CCNc3ncnc4c3ncn4C3O[C@H](C(=O)NC4CC4)[C@@H](O)[C@H]3O)c3ccccc32)cc1` (stereo not given in full), the Ki amounted to 130 nM in experiment [1] and 340 nM in experiment [4]. Further, the ED50 in experiment [2] was under 3 mg/kg. Further, the Displacement in experiment [3] is 37%; in experiment [5] it was 89%; in [6] it was 97%; in experiment [7], 21%.

For the compound `CSc1ccc2c(c1)c(CCNc1ncnc3c1ncn3C1O[C@H](C(=O)NC3CC3)[C@@H](O)[C@H]1O)cn2Cc1cc(C)ccc1C` (stereo not given in full), the ED50 in experiment [2] was over 10 mg/kg. Besides, the Displacement in experiment [3] stood at 13%; in experiment [5] it was 76%; in [6], 82%; in experiment [7] it was 8%.

In [2], `C#CCn1cc(CCNc2ncnc3c2ncn3C2O[C@H](C(=O)NC3CC3)[C@@H](O)[C@H]2O)c2ccccc21` (stereo not given in full) yielded an ED50 of under 10 mg/kg. The Displacement in experiment [3] was determined as 64%; in [5], 83%; in experiment [6], 95%; in experiment [7] it was 25%.

With `CCNC(=O)[C@H]1OC(n2cnc3c(NCCc4cn(Cc5cc(C)ccc5C)c5ccccc45)ncnc32)[C@H](O)[C@@H]1O` (stereo not given in full), the Ki came out at 160 nM in [1] and 660 nM in [4]. The ED50 in experiment [2] is under 2 mg/kg. Moreover, the Displacement in experiment [3] worked out at 38%; in experiment [5], 86%; in experiment [6] it was 92%; in [7] it was 12%.

In the case of `CN(C)CCn1cc(CCNc2ncnc3c2ncn3C2O[C@H](C(=O)NC3CC3)[C@@H](O)[C@H]2O)c2ccccc21` (stereo not given in full), the ED50 in experiment [2] is over 60 mg/kg. For the same compound, the Displacement in [3] stood at 83%; in experiment [5] it was 95%; in experiment [6], 100%; in experiment [7] it was 51%.

Turning to `O=C(NC1CC1)[C@H]1OC(n2cnc3c(NCCc4cn(CC5CC5)c5ccccc45)ncnc32)[C@H](O)[C@@H]1O` (stereo not given in full), the Ki in experiment [1] was found to be 67 nM; in [4], 190 nM. Moreover, in [2], the ED50 was over 10 mg/kg. Also, the Displacement worked out at 45% in experiment [3], 87% in experiment [5], 97% in [6] and 25% in experiment [7].

Turning to `Cc1ccc(Cn2cc(CCNc3ncnc4c3ncn4C3O[C@H](C(=O)NC4CC4)[C@@H](O)[C@H]3O)c3ccccc32)cc1C` (stereo not given in full), the Ki was 160 nM in experiment [1] and 820 nM in [4]. In addition, the ED50 in experiment [2] is over 30 mg/kg. Further, the Displacement in experiment [3] was 29%; in experiment [5], 83%; in [6], 96%; in [7], 13%.

In the case of `O=C(NC1CC1)[C@H]1O[C@@H](n2cnc3c(NCCc4cn(Cc5cccnc5)c5ccccc45)ncnc32)[C@H](O)[C@@H]1O`, the Ki in experiment [1] was determined as 26 nM; in experiment [4] it was 183 nM. In experiment [2], this compound returned an ED50 of over 30 mg/kg. Moreover, the Displacement in experiment [3] came out at 78%; in [5], 98%; in [6], 97%; in experiment [7] it was 30%.

On to `O=C(NC1CC1)[C@H]1OC(n2cnc3c(NCCc4cn(Cc5ccc(Cl)cc5)c5ccc(Cl)cc45)ncnc32)[C@H](O)[C@@H]1O` (stereo not given in full), for which the ED50 entry in [8] was “inactive”. For the same compound, the Displacement is 49% in [3], 79% in experiment [5], 100% in experiment [6] and 23% in experiment [7].

Take `O=C(NC1CC1)[C@H]1OC(n2cnc3c(NCCc4cn(Cc5ccc(Cl)c(Cl)c5)c5ccccc45)ncnc32)[C@H](O)[C@@H]1O` (stereo not given in full): the values for the Ki in experiment [1] and in [4] were 140 nM and 1400 nM, respectively. The compound further came in with an ED50 in experiment [2] of over 30 mg/kg. Besides, the Displacement in experiment [3] came to 52%; in experiment [5], 81%; in [6], 100%; in experiment [7], 24%.

In the case of `Cc1ccc(C)c(Cn2c(-c3ccccc3)c(CCNc3ncnc4c3ncn4C3O[C@H](C(=O)NC4CC4)[C@@H](O)[C@H]3O)c3ccccc32)c1` (stereo not given in full), the ED50 in experiment [2] is over 30 mg/kg. In addition, the Displacement in experiment [3] is 6%; in experiment [5] it was 23%; in experiment [6], 31%; in experiment [7], 0%.

In the case of `Cc1ccc(C)c(Cn2cc(CC(C)Nc3ncnc4c3ncn4C3O[C@H](C(=O)NC4CC4)[C@@H](O)[C@H]3O)c3ccccc32)c1` (stereo not given in full), the Ki was found to be 180 nM in experiment [1] and 2200 nM in experiment [4]. Moreover, the 50% effect level in [9] (ED50) was put at a dose of 3.6 mg/kg. For the same compound, the Displacement came out at 21% in experiment [3], 84% in [5], 96% in experiment [6] and 9% in experiment [7].

As for `O=C(NC1CC1)[C@H]1OC(n2cnc3c(NCCc4cn(Cc5ccc(Br)cc5F)c5ccccc45)ncnc32)[C@H](O)[C@@H]1O` (stereo not given in full), in [8], the ED50 entry was “inactive”. For the same compound, the Displacement in experiment [3] was determined as 40%; in experiment [5], 92%; in experiment [6], 96%; in [7] it was 23%.

As to `COc1ccccc1Cn1cc(CCNc2ncnc3c2ncn3C2O[C@H](C(=O)NC3CC3)[C@@H](O)[C@H]2O)c2ccccc21` (stereo not given in full), the figures for the Ki in experiment [1] and in [4] were 170 nM and 810 nM, respectively. In [9], this compound returned an ED50 of 2.3 mg/kg. In addition, the Displacement came to 42% in experiment [3], 89% in [5], 100% in experiment [6] and 23% in experiment [7].

On to `CC(C)n1cc(CCNc2ncnc3c2ncn3[C@@H]2O[C@H](C(=O)NC3CC3)[C@@H](O)[C@H]2O)c2ccccc21`, for which the values for the Ki in experiment [1] and in [4] were 120 nM and 390 nM, respectively. In experiment [9], the ED50 worked out at 1.6 mg/kg. For the same compound, the Displacement in experiment [3] came out at 4%; in experiment [5], 91%; in experiment [6], 87%; in [7], 14%.

Regarding `Cc1ccc(C)c(Cn2cc(CCNc3ncnc4c3ncn4[C@@H]3O[C@H](C(=O)NC4CC4)[C@@H](O)[C@H]3O)c3cc(C)ccc32)c1`, the Ki in experiment [1] was 62 nM; in experiment [4], 890 nM. For the same compound, in experiment [9], the 50% effect level (ED50) was put at a dose of 0.9 mg/kg. Further, the Displacement in experiment [3] was 50%; in [5], 70%; in experiment [6] it was 100%; in experiment [7] it was 3%.

Take `O=C(NC1CC1)[C@H]1OC(n2cnc3c(NCCc4cn(CCN5CCCCC5)c5ccccc45)ncnc32)[C@H](O)[C@@H]1O` (stereo not given in full): the Ki was found to be 8.3 nM in experiment [1] and 120 nM in experiment [4]. The compound further had an ED50 in experiment [9] of 7.3 mg/kg. For the same compound, the Displacement in [3] is 90%; in experiment [5], 96%; in [6] it was 99%; in experiment [7] it was 44%.

In the case of `OC[C@H]1O[C@@H](n2cnc3c(NCCc4cn(Cc5ccc(Cl)cc5)c5ccccc45)ncnc32)[C@H](O)[C@@H]1O`, the Ki worked out at 11 nM in [1] and 140 nM in [4]. In experiment [9], this compound returned a median effective dose (ED50) of 40.8 mg/kg. Also, the Displacement turned out to be 71% in experiment [3], 97% in [5], 100% in [6] and 59% in experiment [7].

As for `Cc1ccc(C)c(Cn2cc(CCNc3ncnc4c3ncn4[C@@H]3O[C@H](C(=O)NC4CC4)[C@@H](O)[C@H]3O)c3cc(Cl)ccc32)c1`, the Ki in experiment [1] came to 150 nM; in [4], 660 nM. For the same compound, the 50% effect level in experiment [9] (ED50) was put at a dose of 6.3 mg/kg. Further, the Displacement was 47% in [3], 77% in experiment [5], 99% in experiment [6] and 10% in experiment [7].

Regarding `OC[C@H]1OC(n2cnc3c(NCCc4cn(Cc5ccccc5)c5ccccc45)ncnc32)[C@H](O)[C@@H]1O` (stereo not given in full), the inhibition constant Ki was 50 nM in experiment [1] and 250 nM in experiment [4]. In addition, the ED50 in [2] was over 30 mg/kg. Further, the Displacement is 67% in experiment [3], 95% in experiment [5], 100% in [6] and 30% in experiment [7].

As to `CC(C)(CO)NC(=O)[C@H]1OC(n2cnc3c(NCCc4cn(Cc5ccc(Cl)cc5)c5ccccc45)ncnc32)[C@H](O)[C@@H]1O` (stereo not given in full), the ED50 result in experiment [8] was “inactive”. Besides, the Displacement in experiment [3] was 5%; in experiment [5], 50%; in experiment [6], 79%; in experiment [7] it was 0%.

Regarding `Cc1ccc(C)c(Cn2cc(CCNc3ncnc4c3ncn4C3O[C@H](C(=O)NC4CC4)[C@@H](O)[C@H]3O)c3ccccc32)c1` (stereo not given in full), the values for the Ki in experiment [1] and in experiment [4] were 140 nM and 670 nM, respectively. In addition, in experiment [9], the ED50 was 2.4 mg/kg. For the same compound, the Displacement in [3] came to 26%; in experiment [5] it was 85%; in experiment [6], 93%; in experiment [7], 9%.

What is called Ki is the equilibrium dissociation constant of an inhibitor or competing ligand from its target. A higher Ki goes with weaker binding. A word on the ED50: it is the dose at which the effect has come halfway, by size or by number of responders.

For the origin of these results see ChEMBL document CHEMBL1127433, “N6-substituted adenosine receptor agonists. Synthesis and pharmacological activity as potent antinociceptive agents” (J Med Chem, 1994).
